Assay outcomes: PubChem BioAssay, several laboratories
Hck Nef HTS: inhibitors of Nef-activated human Hck kinase, primary screen, biochemical, Z-Lyte FRET, 384-well, Hck-YEEI; AID 463187, 2010; 0.68% of 220,000 active; Recombinant Hck-YEEI plus Nef, Z-Lyte FRET kinase assay; Tyrosine-protein kinase HCK (Homo sapiens), P08631; inhibition, % at 20 µM;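 active = Hck-Nef kinase inhibition above about 50%, limit read from the data; inactive = inhibition below that limit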;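 note: 0% = DMSO with Hck plus Nef and 100% = Hck alone without Nef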
Runt-CBFb FRET: inhibitors of RUNX1 Runt–CBFb binding, primary screen, biochemical, FRET, Cerulean-Runt, Venus-CBFb, uHTS; 0.46% of 220,000 active; AID 1496, 2009; Cerulean-Runt/Venus-CBFb FRET ratio 530/480, 1 h; Runt-related transcription factor 1 (Homo sapiens) + Core-binding factor subunit beta …; inhibition, % at 20 µM;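 active = inhibition over about 50% at 20 µM in the single-dose screen, limit read from the data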;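 note: 0% = DMSO wells and 100% = excess unlabeled CBFb competitor control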
Target sequence (Q01196 whole entry, looked up): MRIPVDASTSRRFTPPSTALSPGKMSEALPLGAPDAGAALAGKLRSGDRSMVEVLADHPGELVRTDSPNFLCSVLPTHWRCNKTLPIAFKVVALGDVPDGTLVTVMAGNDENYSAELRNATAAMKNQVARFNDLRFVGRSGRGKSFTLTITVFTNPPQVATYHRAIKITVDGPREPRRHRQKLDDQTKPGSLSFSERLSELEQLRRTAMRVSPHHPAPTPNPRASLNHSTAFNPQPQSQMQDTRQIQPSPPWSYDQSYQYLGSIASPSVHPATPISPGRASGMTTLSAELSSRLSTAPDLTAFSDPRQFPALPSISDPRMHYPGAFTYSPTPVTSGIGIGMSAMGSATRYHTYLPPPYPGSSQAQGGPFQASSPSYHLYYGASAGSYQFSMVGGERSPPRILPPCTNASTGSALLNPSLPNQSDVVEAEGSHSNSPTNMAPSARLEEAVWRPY
Target sequence (Q13951 whole entry, looked up): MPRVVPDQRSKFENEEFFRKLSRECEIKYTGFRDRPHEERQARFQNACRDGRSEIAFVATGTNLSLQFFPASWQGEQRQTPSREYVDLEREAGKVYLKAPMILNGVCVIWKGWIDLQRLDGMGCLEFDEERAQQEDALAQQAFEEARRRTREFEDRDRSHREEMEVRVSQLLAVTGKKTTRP
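Schedule: protein complex preformed 1 h, compound exposure 1 h, room temperature, dark; test system: Cerulean-labeled Runt domain protein; amount: 100 nM per protein; buffer or medium: Tris 50 mM pH 7.5, KCl, K2SO4, 0.01% BSA; read-out: loss of energy transfer signal; detection: FRET fluorescence; controls: 5 µM unlabeled CBFb as full-inhibition high control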
PERK inhibitor: block of dimerizer-induced PERK translation repression, primary screen, PERK inhibitor project, CHO PERK-DD cells, SEAP luminescence, HTS. CHO PERK-DD fusion, SEAP luminescence translation reporter. Eukaryotic translation initiation factor 2-alpha kinase 3 (Homo sapiens), Q9NZJ5. 0.17% of 220,000 active. inhibition, % at 5.6 µM;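 active = inhibition above the mean inhibition of all tested compounds plus 3 SD, set separately per screening campaign, cut at about 2.9% in these data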;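 note: PERK kinase domain activated by AP20187 dimerizer at 100 nM; 0% = DMSO with dimerizer and 100% = rapamycin at 8.4 µM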
Runt-SMMHC FRET: inhibitors of RUNX1 Runt–CBFb-SMMHC binding, primary screen, biochemical, FRET, Cerulean-Runt, Venus-CBFb-SMMHC, uHTS | Runt-related transcription factor 1 (Homo sapiens) + Core-binding factor subunit beta … | Cerulean-Runt/Venus-CBFb-SMMHC FRET ratio 530/480, 1 h | inhibition, % at 20 µM | 0.74% of 220,000 active | AID 1434, 2008;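 active = mean inhibition across duplicate retests at 20 µM reaching about 50%, limit read from the data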;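 note: 0% = DMSO wells and 100% = wells with excess untagged CBFb-SMMHC; inhibitors lower the FRET ratio by blocking Runt binding to CBFb-SMMHC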
RanGTP-Imp inh: inhibitors of RanGTP-importin-beta interaction, primary screen, biochemical, FRET, CFP-Ran, YFP-importin-beta, homogeneous; 1.1% of 300,000 active; Ran GTPase (GTP-bound) - importin-beta complex; inhibition, % (test concentration not listed); cell-free CFP-Ran/YFP-importin-beta FRET ratio; AID 2216, 2009;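 active = more than half of the replicate wells show a fall in the fluorescence ratio signal beyond about 16%, limit read from the data, passing the limit was not always enough; inconclusive = exactly half of the replicate wells pass the set limit; inactive = fewer than half of replicates pass the limit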;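 note: 0% = DMSO wells and 100% = Ran loaded with GDP instead of GTP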
eIF4E 4G PPI: eIF4E–eIF4G protein interaction inhibitors, primary screen, biochemical, uHTS, TR-FRET, eIF4GI fragment | 0.37% of 220,000 active | TR-FRET eIF4E-eIF4GI(517-606) binding, 2 h | inhibition, % at 21.7 µM | AID 782, 2007 | Eukaryotic translation initiation factor 4E (Mus musculus) + Eukaryotic translation …;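 active = inhibition above about 30%, limit read from the data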;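 note: 0% = full FRET control wells and 100% = background wells lacking eIF4GI fragment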
* = called active by the depositor; ? = inconclusive; / = not tested or not shown; [ ] = dose if it differs, or a comment. Sampled rows, rich in hits. Any-hit rate of the full collection: about 2.2%.

SMILES	Hck Nef HTS	Runt-CBFb FRET	PERK inhibitor	Runt-SMMHC FRET	RanGTP-Imp inh	eIF4E 4G PPI
Nc1nnc(CSCc2ccccc2Cl)s1	5	-1	1	0	-2	1
CN1C=CC2=C(C#N)C(N)C(C#N)(C#N)[C@H](c3ccccc3)[C@H]2C1 (stereo partly drawn)	7	66*	0	79*	64*	3
COc1ccc2[nH]c(=O)c(CN(CCN3CCCC3)C(=O)Nc3ccccc3Cl)cc2c1	/	10	/	-8	-2	58*
CCN(c1ccccc1)S(=O)(=O)c1ccc(NC(=O)c2ccco2)cc1	19	1	-1	-6	-1	1
COC(=O)C1=CN(CC2CCCO2)C=C(C(=O)OC)C1c1ccccc1C(F)(F)F (stereo not drawn)	31	106*	0	82*	62*	6
N=c1c(C(=O)NCc2ccco2)cc2c(=O)n3ccccc3nc2n1CC1CCCO1 (stereo not drawn)	47	/	0	/	130*	/
c1ccc(Oc2c3ccccc3nc3ccccc23)cc1	42	34	1	74*	9	-5
CC(C)c1cc(C(=O)Nc2cccc(Cl)c2)no1	-1	-2	0	-5	5	63*[fluorescence artefact?]
Fc1ccccc1-n1cn[nH]c1=S	30	3	0	-2	-2	2
c1ccc2[nH]c(CSc3nnc(-c4ccncc4)o3)nc2c1	-2	-1	0	-3	6	0
COc1cc2cccc(OC)c(=O)c2c(OC)c1OC	19	2	1	-2	?	0
Cc1cnc(C(=O)Nc2ccc(S(=O)(=O)NCC(C)C)cc2)cn1	18	/	0	/	?	-3
CCOC(=O)c1cc2c(=O)n3ccccc3nc2n(Cc2ccccc2Cl)c1=N	/	39	/	39	/	/
CC12CC3(C)CC(C)(C1)CC(C(=O)NC(=S)N1CCCC1)(C2)C3	-6	/	0	-4	0	32*
N#C/C(=C\c1ccc(OC(=O)c2ccc(Br)s2)cc1)c1nc2ccccc2[nH]1	35	-34	1	-87	/	34*
Cc1ccc2nc3c(cc(C#N)c(=O)n3CC3CCCO3)c(=O)n2c1 (stereo not drawn)	189*	52*	1	65*	/	-1
O=C(Nc1ccccn1)c1ccc2ccccc2c1O	/	/	/	/	-2	/
NC(=S)N/N=C/c1coc2cc(Br)ccc2c1=O	30	1	0	-5	6	-5
Cc1ccc2[nH]c(=O)c(C(c3nnnn3Cc3ccccc3)N3CCc4ccccc43)cc2c1 (stereo not drawn)	-2	11	0	-1	20*	-25
Cc1ccc(NC(=O)C2CCCN(C(=O)c3ccc(Cl)cc3)C2)cc1 (stereo not drawn)	31	0	0	-2	-2	-4
CCn1c(SCC(=O)NCc2ccc3c(c2)OCO3)nnc1-c1cccs1	1	0	0	1	1	68*
Cc1ccc(C(=O)Nc2cccc3ccccc23)cc1	/	/	/	/	-2	/
O=c1cc(N2CCc3ccccc3C2)[nH]c(=O)n1-c1ccc(Cl)cc1	-20	4	0	0	117*	0
O=C(Cc1ccc(Br)cc1)NC1CCN(Cc2ccccc2)CC1	/	/	/	/	1	/
CCOC(=O)c1sc(N/N=C/c2cc(Br)c(O)c(OC)c2)nc1C	/	/	/	/	27*	/
SMILES	Hck Nef HTS	Runt-CBFb FRET	PERK inhibitor	Runt-SMMHC FRET	RanGTP-Imp inh	eIF4E 4G PPI
CCc1cccc(C)c1NC(=O)c1cccc(N(C)C)c1	2	5	0	2	-2	28
CC(C)c1nc(SCC(=O)Nc2ccc3c(c2)OCO3)n[nH]1	-2	2	1	-3	2	-9
CCc1nnc(NC(=O)c2sc3nc4c(cc3c2N)CCCCCC4)s1	45	30	0	61*	8	17
NS(=O)(=O)c1ccc(NC(=O)c2ccc3nccnc3c2)cc1	16	2	1	-4	-2	94*
O=C(/C=C/c1c[nH]c2ccccc12)c1cccc2ccccc12	-1	20	0	8	17*	1
CCCn1c(=NC(C)=O)c(C#N)cc2c(=O)n3cccc(C)c3nc21	56*	/	1	/	/	/
CCCCCCc1cc2cc(S(=O)(=O)c3ccc(C)cc3)c(=O)oc2cc1O	80*	6	1	81	163*	2
Nc1ccc2nc(-c3cc(Cl)c(N)c(Cl)c3)[nH]c2c1	18	-2	0	4	0	39*[fluorescence artefact?]
NC(=O)c1ccc(NC(=O)COC(=O)c2c3c(nc4ccccc24)/C(=C\c2cccs2)CCC3)cc1	17	-21	-1	-16	16*	8
Cc1ccc(NC(=O)c2ccc(COc3ccccc3)o2)nc1	/	/	/	/	3	/
CC(/C=N/NC(=O)c1cccs1)=C\c1ccco1	30	2	1	2	20*	9
COc1ccc(Nc2nc3ccc(C)cc3cc2C#N)c(OC)c1	0	-2	0	-23	-5	3
COc1ccc(CC2NCCC3=CC(=O)CCC32)cc1O (stereo not drawn)	/	/	/	/	29*	/
CCOC(=O)c1cc2c(=O)n3ccccc3nc2n(CCCOC)c1=NC(=O)C(C)(C)C	159*	56*	0	-21	0	4
NC1=NC(=O)/C(=C\c2ccsc2)S1	37	-1	0	-3	1	63*
CC(=O)Oc1c(-c2ccco2)oc2ccccc2c1=O	-118	20	1	92*	13	-1
N#CC1=C(N)N2C(=C(C#N)C1c1ccccc1)Sc1ccccc12 (stereo not drawn)	2	-60	1	-69	?	-15
O=C(CC(c1ccccc1)c1ccccc1O)NCc1ccccc1Cl (stereo not drawn)	1	-1	-1	3	1	0
